Active and inactive are the calls of the source. No cut-off for these calls is given here.
Columns and labels:
T-24 [1] = assay: Cytotoxicity against human T24 cells after 72 hrs by neutral red dye assay; assay type: functional, cell-based; conditions: T-24, 72 h
Summary of the method: (§1)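 Human tumour cells were grown as monolayers with 10% FBS and penicillin/streptomycin at 37 °C in 5% CO2 (HT-29 and T-24 in McCoy's, MDA-MB-231 in Leibovitz). They were exposed to compound in DMSO (≤0.5% v/v final) at screening concentrations of 20 and 100 μM for 72 h and read by neutral red uptake. Survival is relative to cells given DMSO only, in triplicate.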

MDA-MB-231 [2] = assay: Cytotoxicity against human MDA-MB-231 cells after 72 hrs by neutral red dye assay; assay type: functional, cell-based; conditions: MDA-MB-231, 72 h; summary of the method: as §1
HT-29 [3] = assay: Cytotoxicity against human HT-29 cells after 72 hrs by neutral red dye assay; assay type: functional, cell-based; conditions: HT-29, 72 h; summary of the method: as §1
HT-29 [4] = assay: Induction of apoptosis in human HT-29 cells assessed as DNA fragmentation after 48 hrs by ELISA relative to control; assay type: functional
Summary of the method: (§2)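 DNA fragmentation was measured with the Cell Death Detection ELISA Plus kit after treatment of cultured tumour cells. The signal is expressed relative to untreated control cultures, which are set to 1.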

T-24 [5] = assay: Cytotoxicity against human T24 cells assessed as cell survival at 100 uM after 72 hrs by neutral red dye assay; assay type: functional; conditions: T-24, 72 h, read-out: Survival
Summary of the method: (§3)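 HT-29 and T-24 cells were grown in McCoy's medium and MDA-MB-231 in Leibovitz, each with 10% FBS plus penicillin/streptomycin, as monolayers at 37 °C in 5% CO2. Compounds in DMSO (≤0.5% v/v final) were applied for 72 h. Survival was read by neutral red uptake against 0.5% DMSO-treated cells, as the mean of triplicates.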

T-24 [6] = assay: Induction of apoptosis in human T24 cells assessed as DNA fragmentation after 48 hrs by ELISA relative to control; assay type: functional; summary of the method: as §2
HT-29 [7] = assay: Cytotoxicity against human HT-29 cells assessed as cell survival at 100 uM after 72 hrs by neutral red dye assay; assay type: functional; conditions: HT-29, 72 h, read-out: Survival; summary of the method: as §3
MDA-MB-231 [8] = assay: Cytotoxicity against human MDA-MB-231 cells assessed as cell survival at 100 uM after 72 hrs by neutral red dye assay; assay type: functional; conditions: MDA-MB-231, 72 h, read-out: Survival; summary of the method: as §3
[9] = Cytotoxicity against human CRL8799 cells assessed as cell survival at 20 to 100 uM after 72 hrs by neutral red dye assay; assay type: cell-based; conditions: read-out: Survival
Summary of the method: (§4)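 The non-tumoral lines were grown with 10% FBS plus penicillin/streptomycin, as monolayers at 37 °C in 5% CO2: CRL-8799 in MEG medium and CRL-11233 in BEGM. Compounds in DMSO (≤0.5% v/v final) were applied for 72 h. Survival was read by neutral red uptake against 0.5% DMSO solvent-treated controls, as the mean of triplicates.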

[10] = Cytotoxicity against human CRL11233 cells assessed as cell survival at 20 to 100 uM after 72 hrs by neutral red dye assay; assay type: cell-based; conditions: read-out: Survival; summary of the method: as §4
MDA-MB-231 [11] = assay: Induction of apoptosis in human MDA-MB-231 cells assessed as DNA fragmentation after 24 hrs by ELISA relative to control; assay type: functional; summary of the method: as §2

SMILES	IC50 (T-24 [1])	IC50 (MDA-MB-231 [2])	IC50 (HT-29 [3])	Activity (HT-29 [4])	viability at 100 µM (T-24 [5])	Activity (T-24 [6])	viability at 100 µM (HT-29 [7])	viability at 100 µM (MDA-MB-231 [8])	viability at 72 h, up to 100 µM [9]	viability at 72 h, up to 100 µM [10]	fold change (FC) (HT-29 [4])	fold change (FC) (T-24 [6])	Activity (MDA-MB-231 [11])	fold change (FC) (MDA-MB-231 [11])
CCCCCCNc1nc(SCCCCC)nc2ncccc12	18.5 µM	9 µM	18.4 µM	inactive	< 45%	inactive	< 45%	< 45%						
Cc1ccc(CNc2nc(NCc3ccc(C)cc3)c3ccccc3n2)cc1	15.4 µM	5.47 µM	4.42 µM		< 45%		< 45%	< 45%	13%	33%	5.2	4.3	inactive	
CCCNc1nc(NCCC)c2ccccc2n1	28.9 µM	4.43 µM	18.9 µM	inactive	< 45%		< 45%	< 45%	0%	66%		2	inactive	
c1ccc(CCNc2ccnc(NCCc3ccccc3)n2)cc1	9.14 µM	3.01 µM	6.97 µM	inactive	< 45%		< 45%	< 45%	5%	5%		1.2		1.3
CCCCCCNc1nc(SC(C)C)nc2ncccc12	15.8 µM	4.5 µM	20.2 µM		< 45%		< 45%	< 45%				1.6		2.9
Clc1ccc(CNc2nc(NCc3ccc(Cl)cc3)c3cccnc3n2)cc1	11 µM	8.3 µM	15 µM	inactive	< 45%		< 45%	< 45%	0%	100%		1.9		1.3
CCCCCCNc1nc(NCCCCCC)c2cccnc2n1	4.6 µM	2.1 µM	4.23 µM		< 45%		< 45%	< 45%						
Cc1ccc(CNc2nc(NCc3ccc(C)cc3)c3cccnc3n2)cc1	5 µM	3.2 µM	7.5 µM	inactive	< 45%		< 45%	< 45%	95%	100%		2.7		4
Cc1ccc(CNc2ccnc(NCc3ccc(C)cc3)n2)cc1	22.2 µM	19.1 µM	14.9 µM		< 45%		< 45%	< 45%	6%	1%	2	4.8		1.5
CCNc1nc(SCC)nc2ncccc12	20.1 µM	18.7 µM	26.2 µM	inactive	< 45%		< 45%	< 45%				1.3		2
CCCCCNc1nc(NCCCCC)c2cccnc2n1	0.7 µM	1.2 µM	0.58 µM		< 45%		< 45%	< 45%	100%	54%	0.9	4.4		2.8
CCCCCCNc1nc(NCCCCCC)c2ccccc2n1	23.3 µM	7.56 µM	5.81 µM	inactive	< 45%	inactive	< 45%	< 45%	2%	0%			inactive	
CCCCNc1nc(SC(C)C)nc2ncccc12	12.3 µM	15.7 µM	32.1 µM	inactive	< 45%	inactive	< 45%	< 45%						1.3
CCCCCCCNc1nc(SC(C)C)nc2ncccc12	8 µM	7 µM	24.4 µM	inactive	< 45%		< 45%	< 45%				1.5		
Clc1ccc(CNc2ccnc(NCc3ccc(Cl)cc3)n2)cc1	8.5 µM	2 µM	9.8 µM		< 45%	inactive	< 45%	< 45%	0%		2.7			2.2
CCCCNc1nc(SCC)nc2ncccc12	20.9 µM	9.2 µM	25.3 µM		< 45%		< 45%	< 45%			1.2	1.5		2.2
CCCCNc1nc(SCCCC)nc2ncccc12	10.6 µM	8.4 µM	13.6 µM	inactive	< 45%		< 45%	< 45%				3.7		
COc1ccc(CNc2ccnc(NCc3ccc(OC)cc3)n2)cc1	18.7 µM	1.5 µM	12.6 µM		< 45%		< 45%	< 45%	0%		1.9	1.5		2.4

Reference: ChEMBL document CHEMBL1821616, “New insights into the structural requirements for pro-apoptotic agents based on 2,4-diaminoquinazoline, 2,4-diaminopyrido[2,3-d]pyrimidine and 2,4-diaminopyrimidine derivatives” (Eur J Med Chem, 2011)
